sPLA2-III inh: Blocks human group III sPLA2 activity; Q9NZ20; QFRET BODIPY PC-A2 liposome hydrolysis, fluorescence; inhibition, % at 12.2 µM; 0.56% of 370,000 active;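 active = inhibition above mean plus 3 SD of compounds lying within the high and low control bounds, cut at about 19% in these data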;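 also: 0% = median of test compound wells and 100% = no enzyme DMSO wells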
PLC-beta3 inh: PLC-beta3 (human) inhibition, primary screen | inhibition, % at 12.2 µM | AID 720704 | 0.18% of 370,000 active | Q01970 | Purified PLC-beta3, fluorogenic substrate, fluorescence; in the data active = inhibition above about 11%;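 also: 0% = median of compound wells on plate and 100% = full blocker control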
Target sequence (Q01970 whole entry, looked up): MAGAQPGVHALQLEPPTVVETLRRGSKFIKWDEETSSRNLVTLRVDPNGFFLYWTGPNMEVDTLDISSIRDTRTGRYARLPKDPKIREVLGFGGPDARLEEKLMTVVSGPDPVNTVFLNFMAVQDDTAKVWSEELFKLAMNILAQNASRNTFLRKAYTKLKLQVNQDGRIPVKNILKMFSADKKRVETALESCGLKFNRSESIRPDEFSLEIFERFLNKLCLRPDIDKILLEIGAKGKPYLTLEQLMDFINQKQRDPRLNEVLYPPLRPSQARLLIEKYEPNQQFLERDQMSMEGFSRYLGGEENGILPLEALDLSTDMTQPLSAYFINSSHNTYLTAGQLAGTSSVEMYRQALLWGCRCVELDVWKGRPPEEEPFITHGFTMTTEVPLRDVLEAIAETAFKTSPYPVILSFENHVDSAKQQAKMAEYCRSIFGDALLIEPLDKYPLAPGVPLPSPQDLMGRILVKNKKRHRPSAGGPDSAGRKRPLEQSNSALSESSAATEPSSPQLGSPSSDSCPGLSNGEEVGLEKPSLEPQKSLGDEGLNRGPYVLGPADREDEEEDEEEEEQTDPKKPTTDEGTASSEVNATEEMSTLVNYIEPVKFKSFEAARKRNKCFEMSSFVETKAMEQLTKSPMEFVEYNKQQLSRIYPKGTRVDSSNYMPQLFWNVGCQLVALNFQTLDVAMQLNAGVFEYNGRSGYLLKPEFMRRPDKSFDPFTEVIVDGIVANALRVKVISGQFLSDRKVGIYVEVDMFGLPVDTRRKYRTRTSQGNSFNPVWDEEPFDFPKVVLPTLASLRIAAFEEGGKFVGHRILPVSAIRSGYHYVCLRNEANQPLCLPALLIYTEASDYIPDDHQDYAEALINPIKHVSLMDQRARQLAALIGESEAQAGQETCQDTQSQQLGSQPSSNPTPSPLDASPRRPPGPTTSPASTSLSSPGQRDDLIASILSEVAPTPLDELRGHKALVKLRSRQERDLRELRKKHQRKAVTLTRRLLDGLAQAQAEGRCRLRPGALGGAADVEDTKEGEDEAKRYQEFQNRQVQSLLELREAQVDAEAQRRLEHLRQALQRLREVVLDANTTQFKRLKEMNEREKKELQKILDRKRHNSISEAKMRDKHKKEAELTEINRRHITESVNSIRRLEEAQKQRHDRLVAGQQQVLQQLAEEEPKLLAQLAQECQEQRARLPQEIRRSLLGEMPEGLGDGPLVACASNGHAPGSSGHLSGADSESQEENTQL
TbMetRS inhib: blocks T. brucei methionyl-tRNA synthetase activity; purified T. brucei MetRS, ATP depletion, Kinase-Glo luminescence; inhibition, % at 11.9 µM; 0.4% of 360,000 active;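 active = inhibition above a per-plate cutoff of the control wells' mean inhibition plus 3 SD, cut at about 5.5% in these data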;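 also: 0% = DMSO wells median and 100% = median of wells with control inhibitor compound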
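assay system = parasite MetRS enzyme | timing = 15 min preincubation, 2 h reaction, all 25 °C | evaluation = percent inhibition relative to median high and low control wells | medium = HEPES buffer containing pyrophosphatase, BSA, spermine, DTT | compound = single dose, 11.9 µM final nominal, 0.9% final DMSO | detection = Kinase-Glo luminescence, ATP depletion format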
PLCg1 inh: PLC-gamma1 (human) inhibition, primary screen. P19174. 0.84% of 370,000 active. inhibition, % at 12.2 µM. purified PLC-gamma1, fluorogenic substrate, fluorescence
PLCg1 ctr: inhibits human PLC-gamma1 in PLC-beta3 counter-screen; shares compounds with PLCg1 inh; purified PLC-gamma1, fluorogenic substrate, fluorescence; inhibition, % at 12.3 µM; 3.1% of 3,300 active; AID 743258
PLCb3 confirm: confirmation of human PLC-beta3 inhibitors. shares compounds with PLCg1 inh. purified PLC-beta3, fluorogenic substrate fluorescence. inhibition, % at 12.3 µM. 1% of 3,300 active. AID 743261; in the data active = inhibition above about 11%
Active calls of the source: *; . = not tested or not shown. Most compounds without a hit are left out; they make up all but 1.9% or so of the library. Rule as the data show it, unless noted: active = inhibition above about 9.5%; inactive = the rest.

SMILES | sPLA2-III inh | PLC-beta3 inh | TbMetRS inhib | PLCg1 inh | PLCg1 ctr | PLCb3 confirm
O=S(=O)(c1ccccc1)N1CCCc2nc(-c3ccc(F)cc3)ccc21 | 1.9 | 0.0 | . | 3.9 | . | .
O=C(NCc1cccs1)c1ccc([N+](=O)[O-])cc1 | 11.0 | 12.2* | -1.4 | 10.0* | -9.2 | -5.9
COc1cccc(CNC(=O)[C@@H]2CCCN2C(=O)[C@H]2CCCCN2)c1 | 5.6 | 6.8 | -0.6 | 17.9* | -4.2 | -0.5
O=c1[nH]n(-c2ccccc2Cl)c(=O)c2ccccc12 | 9.1 | -3.6 | 0.6 | 13.9* | -10.4 | -6.7
CCOC(=O)CSc1nnc(NC(=O)c2cccc([N+](=O)[O-])c2)s1 | -1.6 | 12.8* | -0.4 | 4.8 | -3.1 | 0.2
COC(=O)C1=C(C)N(Cc2ccccc2C(F)(F)F)C(=NCc2ccc(C(F)(F)F)cc2)NC1c1cccc(F)c1 (stereo not given) | 6.0 | -1.9 | . | 1.0 | . | .
CCN1C(=O)/C(=C/C=C2\C=CN(CC)c3ccccc32)SC1=S | 13.4 | -55.5 | -0.2 | -7.0 | . | .
CCN(CC)CC(=O)Nc1ccc(Oc2ccc(NC(=O)CN(CC)CC)cc2)cc1 | -2.8 | 3.1 | 0.6 | 4.5 | . | .
COc1cccc(NC(=O)c2ccccc2Oc2ccccc2)c1 | -13.5 | -4.9 | -0.4 | 9.8* | -9.6 | -8.1
O=C(Nc1ccc(Br)cc1)c1cccc(S(=O)(=O)Nc2ccccn2)c1 | -5.2 | -4.7 | -0.1 | 2.1 | . | .
Cc1ccc(N(C)S(=O)(=O)c2cccc(C(=O)N3CCN(Cc4ccccc4)CC3)c2)cc1 | -19.7 | -4.4 | -0.6 | 10.8* | 1.9 | 2.2
S=c1[nH]nc(-c2ccncc2)n1Cc1ccco1 | 9.7 | 1.2 | 0.0 | -2.9 | . | .
CCn1c2ccccc2c2cc(NC(=O)CSc3nnc(-c4cccc(F)c4)o3)ccc21 | 0.5 | 7.5 | -0.6 | 12.6* | -17.2 | -17.8
O=C(Nc1ccccc1)c1ccc(S(=O)(=O)NCc2cccnc2)cc1 | -1.8 | -93.3 | -0.1 | 10.3* | -0.8 | 2.5
O=C(CNC(=O)c1cnccn1)Nc1ccc(F)c(F)c1F | 11.9 | 5.0 | 0.2 | 10.6* | -2.6 | 2.0
CCOC(=O)[C@]12CCCCC/C=C\1N(Cc1ccc(OC)cc1)C(=O)[C@H]2CC(=O)N1CCC(c2ccccc2)CC1 | 10.2 | 6.3 | . | 6.7 | . | .
CN(CCOc1ccccc1)C(=O)c1ccc2c(c1)OCO2 | 10.8 | -7.8 | -0.6 | 3.3 | . | .
COC(=O)[C@]12C[C@H](CC(=O)N3CCSCC3)C(=O)N(CCc3ccc(OC)c(OC)c3)C1=C[C@H](COCc1ccccc1)O[C@@H]2C | -3.3 | -0.9 | . | 0.2 | . | .
Cc1cc(C(=O)NCc2cccs2)ccc1[N+](=O)[O-] | 2.3 | 0.8 | 0.1 | 1.0 | . | .
COc1ccc2c(c1)[C@H]1[C@H](CO2)[C@H](c2ccccc2)[C@]2(C)C(=O)Nc3cc(F)ccc3C(=O)N12 | -2.6 | -7.8 | -0.4 | -7.2 | . | .
COC(=O)[C@]12C[C@H](CC(=O)NCC3CCCCC3)C(=O)N(Cc3cccc4ccccc34)C1=C[C@H](COCc1ccccc1)O[C@@H]2C | -12.5 | 3.1 | . | -1.2 | . | .
O=C(N/C(=C\c1ccc(Br)cc1)c1nc2ccccc2[nH]1)c1ccco1 | -4.8 | -16.7 | -0.2 | -7.5 | . | .
O=C(NCc1ccccc1F)C1C2C=CC3(CN(Cc4ccccc4)C(=O)C13)O2 (stereo not given) | 9.1 | -0.2 | . | 0.3 | . | .
CN(C)c1ccc(N=Nc2ccc(C(=O)O)cc2)cc1 | 0.6 | -14.1 | -0.2 | -4.9 | . | .
CC(=O)OC1CCC2(C)C(=CCC3C2CCC2(C)C3CC3OC4(CCC(C)CN4)C(C)C32)C1 (stereo not given) | 5.2 | 8.4 | -1.1 | 10.8* | -1.8 | -1.5
SMILES | sPLA2-III inh | PLC-beta3 inh | TbMetRS inhib | PLCg1 inh | PLCg1 ctr | PLCb3 confirm
CN(C(=O)COC(=O)c1nc(-c2ccccc2)n(-c2ccccc2)n1)C1CCS(=O)(=O)C1 (stereo not given) | 1.3 | 2.5 | 0.6 | 3.2 | . | .
O=C(NCCOCC(F)(F)C(F)F)c1cc(F)c(F)cc1Cl | 12.3 | 1.6 | -0.6 | 15.1* | -2.7 | -5.1
Cc1ccc(NC(=S)N(N)CCO)cc1 | 12.3 | 5.4 | -0.7 | 11.7* | -0.3 | -1.2
CCCCCCCCN1C(=O)[C@@H](CC(=O)N2CCOCC2)C[C@@]2(C(=O)OC)C1=C[C@H](C(C)(C)C)O[C@@H]2C | 8.4 | 2.1 | . | 3.8 | . | .
C=CCc1cccc(C=NNC(=O)c2ccco2)c1O | -0.6 | -59.1 | . | -41.3 | . | .
CSc1ccccc1NC(=O)Cn1c(-c2cscn2)nc2ccccc21 | 3.8 | 7.9 | -1.4 | 9.8* | -7.2 | 0.0
COC(=O)[C@]12C[C@H](CC(=O)NCc3ccccc3)C(=O)N(CCc3ccc(OC)c(OC)c3)C1=C[C@H](C1CCCC1)O[C@@H]2C | -13.7 | 4.0 | . | 2.9 | . | .
O=C(O)CCCNS(=O)(=O)c1ccc(F)cc1 | -2.1 | 5.7 | -0.8 | 9.7* | -6.9 | -4.8
COC(=O)CN1C(=S)N(c2ccc(OC)cc2)C(=O)C1CC(=O)Nc1ccc(F)cc1 (stereo not given) | -29.0 | -3.5 | 0.9 | -0.2 | . | .
NC(=O)NOCc1ccc(Cl)cc1Cl | 12.5 | 2.8 | 0.3 | 12.9* | -6.6 | -3.9
CC(C)CC(NC(=O)C1CCCN1C(=O)OC(C)(C)C)C(=O)NCC(N)=O (stereo not given) | 5.2 | 13.8* | -1.0 | 7.1 | -1.6 | 2.3
Clc1ccc(CNCC2CCCO2)cc1 (stereo not given) | 5.2 | -5.0 | 0.4 | -0.5 | . | .
CC(C)NC(=O)CC1C(=O)N(Cc2ccccc2)C(C)c2nc3ccccc3n21 (stereo not given) | 6.9 | 4.1 | -0.3 | 12.9* | -2.3 | -0.6
CCOC(=O)CSc1nc2ccccc2c(=O)n1CC1CCC(C(=O)NCc2ccco2)CC1 (stereo not given) | 13.8 | 4.1 | -0.6 | 10.0* | -2.2 | -3.8
C=CCN(CC#Cc1ccc(OC)cc1)CC=C | 4.2 | 0.8 | . | -0.6 | . | .
O=C(c1cc(Cl)cc(Cl)c1)N1CC[C@H]2[C@H](CCCN2Cc2cc(F)cc(F)c2)C1 | 2.6 | 0.3 | . | -1.5 | . | .
CCC(C)Cn1cnc2c(Sc3c([N+](=O)[O-])ncn3C)nc(N)nc21 (stereo not given) | 2.3 | 2.3 | -0.1 | 2.1 | . | .
CCCCCCNC(=O)C1CSCCS(=O)(=O)N1Cc1ccc(OC)cc1 (stereo not given) | -0.1 | 0.6 | . | -1.1 | . | .
Nn1c(Cc2ccccc2F)nnc1SCn1nnc2ccccc2c1=O | 2.8 | 3.3 | -1.0 | 11.1* | -5.6 | -1.2
Cn1cc(-c2nnnn2-c2ccccc2)c(=O)c2ccccc21 | 10.0 | 11.8* | 0.3 | 4.6 | -20.7 | 0.3
Cc1ccc2nc(SC(C(=O)Nc3ccc(F)cc3)c3ccccc3)[nH]c2c1 (stereo not given) | -29.5 | 6.0 | 2.6 | 13.5* | -2.1 | -7.9
C#CCNC(=O)C[C@H]1C[C@@]2(C(=O)OC)C(=C[C@H](COCc3ccccc3)O[C@@H]2C)N(Cc2ccccc2)C1=O | -0.1 | 3.5 | . | 0.9 | . | .

Bioassay records from PubChem BioAssay.
